LEDGF integ inh: blocks HIV-1 LEDGF/p75-dependent DNA integration; TR-FRET IN-LEDGF/p75 DNA integration, Eu/Cy5; inhibition, % at 3.7 µM; hit rate 0.64% among 370,000; AID 743269;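 active = inhibition above the screen-wide mean plus 3 SD, cut at about 13% in these data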;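 also: signal is the Cy5 over europium emission ratio at 671 and 618 nm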
TDP2 inh: TDP2 (human) inhibition, absorbance primary screen | hit rate 0.34% among 370,000 | AID 720702 | inhibition, % at 12.8 µM | O95551 | recombinant TDP2, T5PNP hydrolysis, p-nitrophenol absorbance 415 nm;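 active = inhibition above the mean of all tested compounds plus 3 SD, set per campaign, cut at about 25% in these data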
Target sequence (O95551 whole entry, looked up): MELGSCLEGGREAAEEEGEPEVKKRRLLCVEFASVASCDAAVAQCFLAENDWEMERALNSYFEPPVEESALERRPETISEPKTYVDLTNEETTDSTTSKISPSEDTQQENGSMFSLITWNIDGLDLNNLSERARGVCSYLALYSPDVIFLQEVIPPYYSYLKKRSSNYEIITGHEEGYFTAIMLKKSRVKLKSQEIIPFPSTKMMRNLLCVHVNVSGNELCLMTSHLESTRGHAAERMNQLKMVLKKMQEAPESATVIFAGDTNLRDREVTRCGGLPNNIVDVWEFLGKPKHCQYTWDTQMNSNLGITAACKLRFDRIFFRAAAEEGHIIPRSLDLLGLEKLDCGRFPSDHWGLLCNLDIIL
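Evaluation: % inhibition relative to enzyme-containing and enzyme-free wells. Material: recombinant human TDP2. Benchmarks: enzyme-free and DMSO wells. Timing: enzyme reaction with compound for 2 h at 37 °C. Compound dosing: 12.8 µM only. Measured by: p-Nitrophenol epi absorbance. Reagent: T5PNP substrate at 5 mM, a TopII-DNA adduct mimic. Replication: single well per compound.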
core dimer inh: HCV core protein dimerization inhibition; TR-FRET GST/Flag-core106 dimerization, 1536-well; inhibition, % at 5 µM; hit rate 0.33% among 300,000; AID 1899;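 active = inhibition above the mean of all tested compounds plus 3 SD, set per screening campaign, cut at about 45% in these data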
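Test system: GST/Flag-tagged HCV core106 proteins; Medium: KF-containing HEPES buffer, pH 7.45, DTT, CHAPS, BSA; Times: compound-protein-antibody incubation 4 h at 22.5 °C; Detection: TR-FRET 671 and 617 nm emission; Benchmarks: wells lacking GST-core106 and wells with excess unlabelled core106.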
MBD2 DNA inh: MBD2-methylated oligo binding inhibition | hit rate 0.31% among 370,000 | inhibition, % at 4.4 µM | TR-FRET, MBD2 binding to methylated oligonucleotide; in the data active = inhibition above about 13%
Target sequence (Q9UBB5 whole entry, looked up): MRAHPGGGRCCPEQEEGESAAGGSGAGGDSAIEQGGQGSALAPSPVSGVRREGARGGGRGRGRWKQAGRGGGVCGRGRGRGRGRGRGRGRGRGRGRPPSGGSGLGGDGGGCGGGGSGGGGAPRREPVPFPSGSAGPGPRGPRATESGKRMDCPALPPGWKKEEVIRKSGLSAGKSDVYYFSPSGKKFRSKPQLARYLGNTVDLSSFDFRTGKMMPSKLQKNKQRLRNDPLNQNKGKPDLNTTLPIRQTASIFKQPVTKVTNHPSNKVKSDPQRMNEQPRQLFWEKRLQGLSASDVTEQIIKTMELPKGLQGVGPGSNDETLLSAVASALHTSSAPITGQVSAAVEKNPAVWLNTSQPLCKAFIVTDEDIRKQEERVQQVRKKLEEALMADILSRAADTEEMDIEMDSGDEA
UHRF1 MBD2 ctr: blocks human UHRF1 binding to methylated DNA; inhibition, % at 4.4 µM; Q96T88; hit rate 0.75% among 370,000; AID 687016; UHRF1 binding to methylated oligo, TR-FRET;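 also: UHRF1 SRA domain binding a hemimethylated CpG hairpin DNA probe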
UHRF1 ctr MBD2: UHRF1 methyl-oligo binding inhibition as MBD2 counter-screen | shares compounds with MBD2 DNA inh | inhibition, % at 4.4 µM | AID 720530 | UHRF1 binding to methylated oligonucleotide, TR-FRET | hit rate 25% among 1,000;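 also: UHRF1 SRA domain binding a labeled hemimethylated CpG hairpin DNA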
MBD2 DBD conf: confirmation of human MBD2-DBD methylated oligonucleotide binding inhibitors. hit rate 26% among 1,000. TR-FRET MBD2-DBD binding to methylated oligonucleotide. shares compounds with MBD2 DNA inh. AID 720531. inhibition, % at 4.4 µM; in the data active = inhibition above about 14%
Each line names hits and unclear results; the compound was inactive in the other large screens (follow-up assays come after a bar, where shown). Hits are enriched below; roughly 1.8% of the tested compounds scored in any of these assays. Rule as the data show it, unless noted: active = inhibition above about 21%; inactive = the rest.

O=C(Nc1cccnc1)C1(c2ccccc2)CCCC1	MBD2 DNA inh 16, UHRF1 MBD2 ctr 23 | UHRF1 ctr MBD2 inactive | MBD2 DBD conf inactive
COc1ccc(CNC(=O)CCS(=O)(=O)c2ccc3c(c2)oc(=O)n3C)cc1	MBD2 DNA inh 39 | UHRF1 ctr MBD2 inactive | MBD2 DBD conf inactive
Cc1ccc(CC(=O)Nc2nc3c(s2)CCCC3)cc1	MBD2 DNA inh 13 | UHRF1 ctr MBD2 inactive | MBD2 DBD conf inactive
COc1cc(C(O)c2nc(-c3ccccc3)cs2)ccc1F (configuration not stated)	MBD2 DNA inh 14 (no result: core dimer inh) | UHRF1 ctr MBD2 inactive | MBD2 DBD conf inactive
CCN(CC)S(=O)(=O)c1ccc(N2CCOCC2)c(NC(=O)c2nn(C)c(=O)c3ccccc23)c1	MBD2 DNA inh 14 (no result: core dimer inh) | UHRF1 ctr MBD2 inactive | MBD2 DBD conf inactive
Cc1cccc2c(N=NC(=O)c3ccc(NS(=O)(=O)c4cccs4)cc3)c(O)[nH]c12	MBD2 DNA inh 21 (no result: core dimer inh) | UHRF1 ctr MBD2 inactive | MBD2 DBD conf inactive
CC12CCC(C(N)=O)(c3nc4ccccc4nc31)C2(C)C (configuration not stated)	MBD2 DNA inh 13 | UHRF1 ctr MBD2 inactive | MBD2 DBD conf inactive
COC(C(=O)N1CCC(CCC(=O)Nc2ccccc2)CC1)c1ccccc1 (configuration not stated)	MBD2 DNA inh 15, UHRF1 MBD2 ctr 27 | UHRF1 ctr MBD2 inactive | MBD2 DBD conf inactive
N#Cc1cccc(NC(=O)OCCN2C(=O)CCC23CCC(c2ccc(Cl)cc2)CC3)c1 (configuration not stated)	none (no result: core dimer inh)
COc1ccccc1N1CCN(c2ccc3cc(S(=O)(=O)N4CCCCC4)ccc3n2)CC1	none
COCCN(C(=O)COC(=O)c1cc2c(s1)CCC2)c1c(N)n(Cc2ccccc2)c(=O)[nH]c1=O	LEDGF integ inh 53.7, core dimer inh 68.6, MBD2 DNA inh 65.1, UHRF1 MBD2 ctr 95.8 | UHRF1 ctr MBD2 100.1 | MBD2 DBD conf 91.1
CCC(C)NC(=O)c1ccc(CSCc2ccccc2Cl)o1 (configuration not stated)	none
Nc1nc(SCC(=O)N2CCN(c3ccc(F)cc3)CC2)n[nH]1	MBD2 DNA inh 48.0 (no result: core dimer inh) | UHRF1 ctr MBD2 inactive | MBD2 DBD conf inactive
NS(=O)(=O)c1ccc(CCNC(=O)c2ccc3nccnc3c2)cc1	MBD2 DNA inh 15 (no result: core dimer inh) | UHRF1 ctr MBD2 34 | MBD2 DBD conf 26
O=C(N=C1N(Cc2ccccc2)C[C@]2(C=C3CCCCC3n3c(=O)n(-c4ccccc4)c(=O)n32)N1C(=O)OCc1ccccc1)c1ccccc1 (some centres not stated)	none (no result: core dimer inh)
CC(=O)Nc1sc2c(c1-c1nc3ccccc3s1)CCCNC2	MBD2 DNA inh 21 (no result: core dimer inh) | UHRF1 ctr MBD2 inactive | MBD2 DBD conf 32
COc1ccc(-c2nc3ccc(C)cn3c2Cc2ccccc2C(F)(F)F)cc1OC	MBD2 DNA inh 14, UHRF1 MBD2 ctr 21 (no result: core dimer inh) | UHRF1 ctr MBD2 inactive | MBD2 DBD conf inactive
CCN1CCCCC(NC(=O)c2ccc(Cl)cc2Cl)C1=O (configuration not stated)	none (no result: core dimer inh)
COc1cc(NC(=O)c2ccccc2)c(C)cc1NC(=O)CSc1nnc(-c2ccccc2F)n1-c1ccc(C)cc1	none (no result: core dimer inh)
C=CCn1c(CNS(=O)(=O)c2ccc(Cl)cc2)n[nH]c1=S	none
O=C(c1ccc(N2CCOCC2)cc1[N+](=O)[O-])N1CCOCC1	MBD2 DNA inh 14 | UHRF1 ctr MBD2 inactive | MBD2 DBD conf inactive
COc1ccc(Cn2c(=O)[nH]c3cc(OC)c(OC)cc3c2=O)cc1	MBD2 DNA inh 16.6, UHRF1 MBD2 ctr 31.1 | UHRF1 ctr MBD2 inactive | MBD2 DBD conf inactive
O=C(NC1CCCCN(Cc2cccc(Cl)c2)C1=O)c1ccccc1 (configuration not stated)	none (no result: core dimer inh)
O=C(NNC(=O)c1cccc2ccccc12)c1ccc(Cl)c(Cl)c1	MBD2 DNA inh 66 (no result: core dimer inh) | UHRF1 ctr MBD2 inactive | MBD2 DBD conf inactive
Cc1ccc2nc(N3CCN(C)CC3)c(C#N)cc2c1	none
O=c1oc2ccccc2nc1/C=C(O)/C=C/c1ccc(F)cc1	none
Cc1csc2c(SCC(=O)NNS(=O)(=O)c3cccc(C(F)(F)F)c3)ncnc12	none
COC(=O)c1cn(-c2ccc3c(c2)[C@@]2(CC(=O)N(C)C2c2ccccc2)C(=O)N3CC(C)C)nn1 (some centres not stated)	none (no result: core dimer inh)
Cc1[nH][nH]c(=O)c1C(c1cc2c(cc1Br)OCO2)c1c(C)[nH][nH]c1=O	none
COc1cccc(C(=O)NN2CC(O)=C(c3nc4ccccc4s3)C2=N)c1	none
COc1ccc(NC(=O)COC(=O)CC23CC4CC(CC(C4)C2)C3)c([N+](=O)[O-])c1	MBD2 DNA inh 46 | UHRF1 ctr MBD2 inactive | MBD2 DBD conf inactive
Cn1c(NC(=O)c2ccc(F)cc2)nc2ccccc21	none (no result: core dimer inh)
O=C(C(=O)N1CCN(S(=O)(=O)c2cccc3ccccc23)CC1)c1cccc(C(F)(F)F)c1	none (no result: core dimer inh)
COC(=O)[C@@H]1[C@H](O[Si](C)(C)C(C)(C)C)C2OC2C[C@H]1S(=O)(=O)c1ccccc1 (some centres not stated)	none (no result: core dimer inh)
COc1cc(-n2c(C)nc3cc(C(=O)N4CCN(C(C)=O)CC4)ccc32)cc(OC)c1OC	none (no result: core dimer inh)
CCC(=O)Nc1nnc(S(=O)(=O)N2CCCCCC2)s1	none
CCCCOCCCNS(=O)(=O)Cc1ccccc1	MBD2 DNA inh 20 | UHRF1 ctr MBD2 inactive | MBD2 DBD conf inactive
c1ccc(-c2cnc(SCCN3CCOCC3)n2CC2CCCO2)cc1 (configuration not stated)	none
Cc1ccc(CNCC(O)c2ccccc2)s1 (configuration not stated)	none
C[C@H](O)[C@@H]1C(=O)N2CCc3c([nH]c4c(-c5ccccc5)cccc34)[C@@H]2C[C@@H]1N(C)C(=O)/C=C/c1ccccc1	none (no result: core dimer inh)
COC(=O)[C@]12C[C@H](CC(=O)NCc3cccc(C(F)(F)F)c3)C(=O)N(Cc3cccc4ccccc34)C1=C[C@H](C(C)(C)C)O[C@@H]2C	MBD2 DNA inh 25 (no result: core dimer inh) | UHRF1 ctr MBD2 inactive | MBD2 DBD conf inactive
O=C(C(=O)N1CCC(CNS(=O)(=O)c2ccccc2OC(F)(F)F)CC1)c1cccs1	MBD2 DNA inh 27.8, UHRF1 MBD2 ctr 27.0 (no result: core dimer inh) | UHRF1 ctr MBD2 inactive | MBD2 DBD conf inactive
COC(=O)[C@]12C[C@H](CC(=O)N3CCN(C(=O)C4CC4)CC3)C(=O)N(CCc3ccc(OC)c(OC)c3)C1=C[C@H](C1CCCC1)O[C@@H]2C	none (no result: core dimer inh)
Cc1ccccc1OCC(=O)NS(=O)(=O)c1ccc(Cl)cc1	MBD2 DNA inh 14 | UHRF1 ctr MBD2 inactive | MBD2 DBD conf inactive
CCCCCCC12C(=Cc3cc(C)ccc31)c1ccccc1C(CC(=O)NCc1ccccc1)N2C(=O)OC (configuration not stated)	MBD2 DNA inh 29, UHRF1 MBD2 ctr 54 (no result: core dimer inh) | UHRF1 ctr MBD2 inactive | MBD2 DBD conf inactive
Cc1cc2c(c(=O)o1)[C@@]1(C(=O)N(C)c3c(Br)cccc31)C1=C(CCCC1=O)O2	none (no result: core dimer inh)
C=CCN1[C@H](CC(C)C)COc2cc(N3CCCC3)ccc2S1(=O)=O	none (no result: core dimer inh)
C[C@H]1CN([C@@H](C)CO)C(=O)Cc2cc(NC(=O)C3CC3)ccc2O[C@H]1CN(C)Cc1ccc(Oc2ccccc2)cc1	MBD2 DNA inh 17 (no result: core dimer inh) | UHRF1 ctr MBD2 inactive | MBD2 DBD conf inactive
COc1cc(NC(=O)CSc2nc(C)cc(=O)[nH]2)cc(OC)c1	none (no result: core dimer inh)
